Results taken from ChEMBL document CHEMBL4428053, “Application of a Parallel Synthetic Strategy in the Discovery of Biaryl Acyl Sulfonamides as Efficient and Selective NaV1.7 Inhibitors” (J Med Chem, 2016).
Active and inactive are the calls of the source. No cut-off for these calls is given here.

Legend:
[1] = target: T1, Sodium channel protein type 9 subunit alpha (Homo sapiens, UniProt Q15858); experiment: Inhibition of human Nav1.7 expressed in HEK293 cells at 5 uM incubated for 3 to 5 mins at -125 mV holding potential by electrophysiology assay relative to control; assay type: cell-based
Target sequence in this assay (Q15858 whole entry, looked up): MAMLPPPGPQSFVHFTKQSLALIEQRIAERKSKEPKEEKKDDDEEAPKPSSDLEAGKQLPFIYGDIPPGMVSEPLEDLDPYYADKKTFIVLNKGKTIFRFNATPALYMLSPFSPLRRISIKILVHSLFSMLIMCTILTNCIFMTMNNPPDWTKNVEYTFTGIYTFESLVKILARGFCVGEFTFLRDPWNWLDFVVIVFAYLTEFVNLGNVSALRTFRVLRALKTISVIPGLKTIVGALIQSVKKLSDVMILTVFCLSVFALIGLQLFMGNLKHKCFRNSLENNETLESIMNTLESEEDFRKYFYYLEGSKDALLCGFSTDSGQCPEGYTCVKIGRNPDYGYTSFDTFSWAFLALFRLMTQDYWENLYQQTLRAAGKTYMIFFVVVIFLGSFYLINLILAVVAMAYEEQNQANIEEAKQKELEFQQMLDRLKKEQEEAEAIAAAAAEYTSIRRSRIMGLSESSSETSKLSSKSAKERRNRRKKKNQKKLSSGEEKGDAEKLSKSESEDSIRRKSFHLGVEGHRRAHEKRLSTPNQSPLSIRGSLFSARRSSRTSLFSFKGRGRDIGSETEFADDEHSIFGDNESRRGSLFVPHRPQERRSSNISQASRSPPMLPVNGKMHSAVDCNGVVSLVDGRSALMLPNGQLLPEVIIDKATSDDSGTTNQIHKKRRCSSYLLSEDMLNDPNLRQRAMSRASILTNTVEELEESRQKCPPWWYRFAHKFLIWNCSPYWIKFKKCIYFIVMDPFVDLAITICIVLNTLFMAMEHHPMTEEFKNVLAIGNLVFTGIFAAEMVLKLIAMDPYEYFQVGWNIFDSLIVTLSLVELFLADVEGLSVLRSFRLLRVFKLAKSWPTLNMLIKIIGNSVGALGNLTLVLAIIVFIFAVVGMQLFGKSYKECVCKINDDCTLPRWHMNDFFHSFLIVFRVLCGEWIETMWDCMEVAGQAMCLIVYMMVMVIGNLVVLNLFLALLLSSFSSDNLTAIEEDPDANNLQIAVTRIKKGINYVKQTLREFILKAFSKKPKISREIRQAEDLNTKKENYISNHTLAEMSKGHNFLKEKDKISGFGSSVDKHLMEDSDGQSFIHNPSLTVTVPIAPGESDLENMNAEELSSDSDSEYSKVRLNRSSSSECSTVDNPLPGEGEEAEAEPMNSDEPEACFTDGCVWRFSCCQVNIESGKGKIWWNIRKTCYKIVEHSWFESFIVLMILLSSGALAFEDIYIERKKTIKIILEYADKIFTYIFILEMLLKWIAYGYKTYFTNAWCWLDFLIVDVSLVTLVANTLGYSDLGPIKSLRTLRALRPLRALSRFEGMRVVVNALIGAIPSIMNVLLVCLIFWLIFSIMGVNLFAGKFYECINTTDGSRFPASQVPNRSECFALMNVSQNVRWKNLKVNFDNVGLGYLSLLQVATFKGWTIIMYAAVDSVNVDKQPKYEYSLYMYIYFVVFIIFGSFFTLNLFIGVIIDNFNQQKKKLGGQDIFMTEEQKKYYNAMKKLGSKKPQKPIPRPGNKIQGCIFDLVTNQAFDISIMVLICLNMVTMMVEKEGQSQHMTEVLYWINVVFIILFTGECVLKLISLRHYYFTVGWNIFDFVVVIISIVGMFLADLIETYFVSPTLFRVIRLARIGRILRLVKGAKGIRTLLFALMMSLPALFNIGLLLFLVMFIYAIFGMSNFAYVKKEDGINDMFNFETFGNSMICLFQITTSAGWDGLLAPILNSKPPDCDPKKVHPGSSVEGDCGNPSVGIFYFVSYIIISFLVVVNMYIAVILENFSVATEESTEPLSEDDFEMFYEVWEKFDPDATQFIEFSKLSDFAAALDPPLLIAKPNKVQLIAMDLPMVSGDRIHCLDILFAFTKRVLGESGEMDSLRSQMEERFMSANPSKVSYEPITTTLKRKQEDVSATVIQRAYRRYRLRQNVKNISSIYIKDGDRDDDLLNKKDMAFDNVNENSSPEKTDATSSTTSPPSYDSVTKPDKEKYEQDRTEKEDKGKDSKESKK

[2] = in vitro; conditions: human, liver microsomes
[3] = target: Sodium channel protein type 5 subunit alpha (Homo sapiens, UniProt Q14524); experiment: Inhibition of human Nav1.5 expressed in HEK293 cells incubated for 3 to 5 mins at -50 mV holding potential by electrophysiology assay; assay type: cell-based
[4] = in vitro; conditions: rat, liver microsomes
[5] = target: T1, Sodium channel protein type 9 subunit alpha; experiment: Inhibition of human Nav1.7 expressed in HEK293 cells incubated for 3 to 5 mins at -125 mV holding potential by electrophysiology assay; assay type: cell-based
Target sequence in this assay (Q15858 whole entry): as the sequence (Q15858 whole entry, looked up) above

[6] = target: Voltage-gated inwardly rectifying potassium channel KCNH2 (Homo sapiens, UniProt Q12809)
[7] = system: Mus musculus; experiment: In vivo inhibition of Nav1.7 in C57BL/6 mouse assessed as reduction in histamine-induced scratching bouts at 30 mg/kg, po administered 4 hrs prior to histamine challenge measured for 15 mins; assay type: functional, organism-based
Procedure, shortened: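 Mice were dosed orally with vehicle, diphenhydramine (30 mg/kg, n = 8) or test article at 30 (n = 9), 100 (n = 10) or 300 (n = 10) mg/kg; vehicle n = 12. All groups received histamine intradermally. Total scratch bouts were counted, with unbound plasma concentration reported per dose. Statistics: one-way ANOVA with Dunnett's test versus vehicle.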

[8] = target: T2, Cytochrome P450 2D6 (Homo sapiens, UniProt P10635)
[9] = target: T3, Cytochrome P450 2C9 (Homo sapiens, UniProt P11712)
[10] = target: T3, Cytochrome P450 2C9; remark: listed apart in the source
[11] = target: T4, Cytochrome P450 3A4 (Homo sapiens, UniProt P08684)
[12] = target: T2, Cytochrome P450 2D6; remark: listed apart in the source
[13] = target: T4, Cytochrome P450 3A4; remark: listed apart in the source

Chain of Sodium channel protein type 5 subunit alpha (Q14524 whole entry): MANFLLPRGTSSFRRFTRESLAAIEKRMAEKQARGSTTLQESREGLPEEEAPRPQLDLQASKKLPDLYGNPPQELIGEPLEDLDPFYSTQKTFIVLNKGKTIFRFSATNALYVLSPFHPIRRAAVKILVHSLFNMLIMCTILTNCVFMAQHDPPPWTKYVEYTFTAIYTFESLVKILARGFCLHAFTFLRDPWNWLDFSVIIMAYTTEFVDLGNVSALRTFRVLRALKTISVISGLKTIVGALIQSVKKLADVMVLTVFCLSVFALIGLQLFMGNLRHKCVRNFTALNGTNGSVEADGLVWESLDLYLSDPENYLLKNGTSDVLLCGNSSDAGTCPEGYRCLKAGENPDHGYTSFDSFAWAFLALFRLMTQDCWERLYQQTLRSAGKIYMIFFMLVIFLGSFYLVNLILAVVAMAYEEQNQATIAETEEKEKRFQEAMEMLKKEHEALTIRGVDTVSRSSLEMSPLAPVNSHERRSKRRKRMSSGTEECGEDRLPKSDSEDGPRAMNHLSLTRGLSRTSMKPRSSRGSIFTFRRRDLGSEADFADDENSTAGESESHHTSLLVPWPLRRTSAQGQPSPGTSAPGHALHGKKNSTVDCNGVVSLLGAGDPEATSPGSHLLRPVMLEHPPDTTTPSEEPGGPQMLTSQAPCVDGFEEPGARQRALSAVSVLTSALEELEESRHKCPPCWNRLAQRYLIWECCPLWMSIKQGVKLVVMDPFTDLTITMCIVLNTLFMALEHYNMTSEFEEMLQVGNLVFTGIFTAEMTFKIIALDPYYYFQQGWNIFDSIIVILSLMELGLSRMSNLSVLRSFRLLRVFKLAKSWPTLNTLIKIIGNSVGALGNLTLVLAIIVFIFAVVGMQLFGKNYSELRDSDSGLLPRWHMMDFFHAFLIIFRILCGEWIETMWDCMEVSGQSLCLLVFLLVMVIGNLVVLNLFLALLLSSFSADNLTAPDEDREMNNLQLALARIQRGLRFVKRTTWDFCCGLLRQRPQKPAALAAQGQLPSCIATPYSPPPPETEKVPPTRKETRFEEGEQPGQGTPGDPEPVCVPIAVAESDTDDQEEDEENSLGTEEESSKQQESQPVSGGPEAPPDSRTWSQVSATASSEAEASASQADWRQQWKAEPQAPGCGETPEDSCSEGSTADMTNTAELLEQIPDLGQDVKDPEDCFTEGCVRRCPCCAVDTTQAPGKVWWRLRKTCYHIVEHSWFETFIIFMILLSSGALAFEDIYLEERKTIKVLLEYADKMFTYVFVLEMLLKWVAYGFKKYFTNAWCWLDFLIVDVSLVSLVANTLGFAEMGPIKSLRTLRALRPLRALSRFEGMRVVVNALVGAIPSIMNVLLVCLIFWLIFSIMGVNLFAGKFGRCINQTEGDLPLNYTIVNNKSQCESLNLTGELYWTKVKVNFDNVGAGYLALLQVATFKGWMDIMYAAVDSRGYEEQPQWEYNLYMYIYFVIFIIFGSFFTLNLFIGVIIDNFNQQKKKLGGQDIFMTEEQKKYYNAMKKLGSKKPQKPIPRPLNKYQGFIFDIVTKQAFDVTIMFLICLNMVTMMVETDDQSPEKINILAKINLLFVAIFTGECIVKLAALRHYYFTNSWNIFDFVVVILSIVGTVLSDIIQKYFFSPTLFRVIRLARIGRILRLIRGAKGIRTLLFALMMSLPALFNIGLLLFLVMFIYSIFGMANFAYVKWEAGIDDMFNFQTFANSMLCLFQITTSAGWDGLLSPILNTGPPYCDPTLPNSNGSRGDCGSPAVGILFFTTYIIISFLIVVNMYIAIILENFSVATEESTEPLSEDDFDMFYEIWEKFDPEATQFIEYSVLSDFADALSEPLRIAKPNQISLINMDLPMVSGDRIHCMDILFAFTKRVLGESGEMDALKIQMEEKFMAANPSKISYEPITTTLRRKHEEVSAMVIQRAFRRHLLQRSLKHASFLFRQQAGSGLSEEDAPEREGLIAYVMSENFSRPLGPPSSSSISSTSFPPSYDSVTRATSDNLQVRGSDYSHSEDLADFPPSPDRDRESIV
T3 sequence (P11712 whole entry): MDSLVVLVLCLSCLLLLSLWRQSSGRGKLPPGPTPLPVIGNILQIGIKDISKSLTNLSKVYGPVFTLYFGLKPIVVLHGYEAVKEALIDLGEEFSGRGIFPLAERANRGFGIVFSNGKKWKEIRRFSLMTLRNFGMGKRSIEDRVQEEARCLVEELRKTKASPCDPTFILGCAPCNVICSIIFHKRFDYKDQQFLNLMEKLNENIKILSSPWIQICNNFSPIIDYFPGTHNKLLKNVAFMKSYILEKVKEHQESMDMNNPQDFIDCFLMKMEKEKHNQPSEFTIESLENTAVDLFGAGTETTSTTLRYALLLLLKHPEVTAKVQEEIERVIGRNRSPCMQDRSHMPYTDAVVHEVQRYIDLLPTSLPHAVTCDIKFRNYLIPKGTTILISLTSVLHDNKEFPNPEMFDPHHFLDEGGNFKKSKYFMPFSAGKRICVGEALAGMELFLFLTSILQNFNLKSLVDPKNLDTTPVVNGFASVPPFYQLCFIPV
T2 sequence (P10635 whole entry): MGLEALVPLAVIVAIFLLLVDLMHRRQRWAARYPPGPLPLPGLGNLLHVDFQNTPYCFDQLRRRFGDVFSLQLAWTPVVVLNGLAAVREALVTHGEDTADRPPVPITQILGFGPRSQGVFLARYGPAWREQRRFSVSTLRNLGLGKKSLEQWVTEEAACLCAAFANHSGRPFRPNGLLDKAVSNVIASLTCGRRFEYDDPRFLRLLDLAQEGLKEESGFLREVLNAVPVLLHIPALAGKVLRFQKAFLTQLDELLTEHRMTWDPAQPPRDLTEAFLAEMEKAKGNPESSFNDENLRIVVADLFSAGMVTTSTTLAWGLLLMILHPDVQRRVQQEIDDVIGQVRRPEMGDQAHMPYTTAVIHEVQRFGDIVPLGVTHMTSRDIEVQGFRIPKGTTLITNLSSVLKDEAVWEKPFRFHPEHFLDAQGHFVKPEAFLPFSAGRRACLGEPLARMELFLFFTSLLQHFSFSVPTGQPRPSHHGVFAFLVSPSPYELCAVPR

Structure (SMILES): CS(=O)(=O)NC(=O)CSCC(=O)Nc1ccc(Cl)c(Cl)c1
- inhibition [1]: < 5%

Structure (SMILES): CS(=O)(=O)NC(=O)C1CC(=O)N(Cc2ccc(Cl)c(Cl)c2)C1 (centres undefined)
- inhibition [1]: < 5%

Structure (SMILES): CS(=O)(=O)NC(=O)c1csc(Nc2ccc(Cl)c(Cl)c2)n1
- inhibition [1]: < 5%

Structure (SMILES): COc1cc(C(=O)NS(C)(=O)=O)ccc1-c1cnc(Oc2cc(Cl)cc(Cl)c2)c(C(F)(F)F)c1
- microsomal CLint at 1 µM [2]: < 14 µL/min/mg
- IC50 [3]: 2.35 µM
- microsomal CLint at 1 µM [4]: < 14 µL/min/mg
- IC50 [5]: 0.028 µM

Structure (SMILES): CS(=O)(=O)NC(=O)c1cc(F)c(COc2ccc(Cl)c(Cl)c2)cc1F
- Ki [6]: > 30 µM

Structure (SMILES): CN(C)CCOC(c1ccccc1)c1ccccc1
- inhibition [7]: Active

Structure (SMILES): CS(=O)(=O)NC(=O)c1ccc2c(-c3ccc(C(F)(F)F)c(Cl)c3)nccc2c1
- IC50 [3]: > 30 µM
- Ki [6]: > 30 µM
- IC50 [5]: 1.55 µM

Structure (SMILES): CC(C)COc1ncc(-c2ccc(C(=O)NS(C)(=O)=O)cc2Cl)cc1Cl
- microsomal CLint at 1 µM [2]: 30 µL/min/mg
- microsomal CLint at 1 µM [4]: 16.5 µL/min/mg
- IC50 [5]: 0.29 µM

Structure (SMILES): CC(C)COc1ncc(-c2ccc(C(=O)NS(C)(=O)=O)cc2C2=CCOC2)cc1Cl
- microsomal CLint at 1 µM [2]: > 399 µL/min/mg
- IC50 [3]: > 42 µM
- microsomal CLint at 1 µM [4]: < 14 µL/min/mg
- IC50 [5]: 0.26 µM

Structure (SMILES): CC(C)(C)OC(=O)N[C@@H](CC(=O)NS(C)(=O)=O)Cc1ccc(Cl)c(Cl)c1
- inhibition [1]: < 5%

Structure (SMILES): Cc1cc(-c2cnc(OCC(C)C)c(Cl)c2)ccc1C(=O)NS(C)(=O)=O
- microsomal CLint at 1 µM [2]: 22 µL/min/mg
- microsomal CLint at 1 µM [4]: < 14 µL/min/mg
- IC50 [5]: > 42 µM

Structure (SMILES): CS(=O)(=O)NC(=O)c1cc(F)c(-c2ccc(Cl)c(Cl)c2)cc1F
- IC50 [3]: > 42 µM
- Ki [6]: > 30 µM
- IC50 [5]: 2.54 µM

Structure (SMILES): COc1cc(C(=O)NS(C)(=O)=O)ccc1-c1cnc(OCC2(C)CC2)c(Cl)c1
- microsomal CLint at 1 µM [2]: < 14 µL/min/mg
- IC50 [3]: 9.3 µM
- microsomal CLint at 1 µM [4]: < 14 µL/min/mg
- IC50 [5]: 0.2 µM

Structure (SMILES): CC(C)COc1ncc(-c2ccc(C(=O)NS(C)(=O)=O)cc2F)cc1Cl
- microsomal CLint at 1 µM [2]: 27 µL/min/mg
- IC50 [3]: 23 µM
- microsomal CLint at 1 µM [4]: 22 µL/min/mg
- IC50 [5]: 0.66 µM

Structure (SMILES): COc1cc(C(=O)NS(C)(=O)=O)ccc1-c1cnc(Oc2cc(Cl)cnc2OC)c(Cl)c1
- microsomal CLint at 1 µM [2]: < 14 µL/min/mg
- IC50 [3]: 11.6 µM
- microsomal CLint at 1 µM [4]: < 14 µL/min/mg
- IC50 [5]: 0.15 µM

Structure (SMILES): CC(C)COc1ncc(-c2c(F)cc(C(=O)NS(C)(=O)=O)cc2F)cc1Cl
- IC50 [5]: 1.24 µM

Structure (SMILES): CS(=O)(=O)NC(=O)Cc1ccc(Cl)c(Cl)c1
- inhibition [1]: < 5%

Structure (SMILES): COc1cc(C(=O)NS(C)(=O)=O)ccc1-c1cnc(Oc2cc(Cl)cc(Cl)c2)c(C(F)F)c1
- microsomal CLint at 1 µM [2]: < 14 µL/min/mg
- IC50 [3]: 18.8 µM
- microsomal CLint at 1 µM [4]: < 14 µL/min/mg

Structure (SMILES): CC(C)COc1ncc(-c2ccc(C(=O)NS(C)(=O)=O)c(F)c2)cc1Cl
- microsomal CLint at 1 µM [2]: < 14 µL/min/mg
- IC50 [3]: 18 µM
- microsomal CLint at 1 µM [4]: 28 µL/min/mg
- IC50 [5]: 3.04 µM

Structure (SMILES): CS(=O)(=O)NC(=O)c1cc(-c2ccc(Cl)c(Cl)c2)[nH]n1
- inhibition [1]: < 5%

Structure (SMILES): CS(=O)(=O)NC(=O)C1CC(=O)N(c2ccc(Cl)c(Cl)c2)C1 (centres undefined)
- inhibition [1]: < 5%

Structure (SMILES): CS(=O)(=O)NC(=O)c1cc(-c2ccc(Cl)c(Cl)c2)nc2ccccc12
- inhibition [1]: < 5%

Structure (SMILES): CC(C)COc1ncc(-c2ccc(C(=O)NS(C)(=O)=O)cc2C#N)cc1Cl
- microsomal CLint at 1 µM [2]: 20 µL/min/mg
- IC50 [3]: 24 µM
- microsomal CLint at 1 µM [4]: < 14 µL/min/mg
- IC50 [5]: 1.62 µM

Structure (SMILES): CS(=O)(=O)NC(=O)c1cc(F)c(Oc2ccc(Cl)c(Cl)c2)cc1F
- IC50 [3]: > 30 µM
- Ki [6]: > 30 µM
- IC50 [5]: 0.74 µM

Structure (SMILES): COc1cc(C(=O)NS(C)(=O)=O)ccc1-c1cnc(OC2CCC2)c(Cl)c1
- microsomal CLint at 1 µM [2]: 102 µL/min/mg
- IC50 [3]: 17.8 µM
- microsomal CLint at 1 µM [4]: 17 µL/min/mg
- IC50 [5]: 0.55 µM

Structure (SMILES): CC(C)COc1ncc(-c2cc(F)c(C(=O)NS(C)(=O)=O)cc2F)cc1Cl
- IC50 [8]: > 50 µM
- IC50 [9]: 34.7 µM
- microsomal CLint at 1 µM [2]: 47 µL/min/mg
- IC50 [10]: 34.1 µM
- IC50 [3]: > 30 µM
- IC50 [11]: 48.6 µM
- Ki [6]: > 30 µM
- microsomal CLint at 1 µM [4]: 22 µL/min/mg
- IC50 [12]: > 50 µM
- IC50 [13]: > 50 µM
- IC50 [5]: 0.53 µM

Structure (SMILES): CS(=O)(=O)NC(=O)CCc1ccc(Cl)c(Cl)c1
- inhibition [1]: < 5%

Structure (SMILES): CS(=O)(=O)NC(=O)CNC(=O)c1ccc(Cl)c(Cl)c1
- inhibition [1]: < 5%
